The text below walks through data of ChEMBL document CHEMBL1135739, “Radiolabeled amino acids for tumor imaging with PET: radiosynthesis and biological evaluation of 2-amino-3-[18F]fluoro-2-methylpropanoic acid and 3-[18F]fluoro-2-methyl-2-(methylamino)propanoic acid” (J Med Chem, 2002).

The species entered for series [1] is Rattus norvegicus. As to the kind of experiment: Radioactivity distribution in kidney of tumor-bearing fischer rat after injection of [18F]fluoro-2-methylpropanoic acid after 5 min. The format is ADME, organism-based. To be noted: in vivo. The essentials:
(§1)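 Male Fischer 344 rats carried intracranial 9L gliosarcoma, stereotactically implanted (4×10^4 cells) and used 17–19 days later. Awake, restrained animals received about 35 μCi tracer in 0.3 mL sterile water via the tail vein and were killed at 5, 60 or 120 min (n = 4–5). Tissues were weighed, gamma-counted, decay-corrected and reported as %ID/g ± standard error.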

Series [2] is filed under the species Rattus norvegicus. The experiment in a line: Radioactivity distribution in muscle of tumor-bearing fischer rat after injection of [18F]fluoro-2-methylpropanoic acid after 60 min. Format: ADME, organism-based, Muscle tissue. The note with it: in vivo, 1 h. The essentials: as §1
For series [3], the species on record is Rattus norvegicus. The experiment in a line: Radioactivity distribution in brain of normal fischer rat after injection of [18F]fluoro-2-methylpropanoic acid after 120 min. The format is ADME, organism-based. To be noted: in vivo, 2 h. The essentials:
(§2)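 Normal male Fischer 344 rats (200–250 g), anesthetized with i.m. ketamine:xylazine (1:1), got ~85 μCi of tracer in 0.3 mL sterile water i.v. via tail-vein catheter. Groups of four were killed at 5, 30, 60 or 120 min. Tissues were weighed and gamma-counted against dose standards, and counts were decay-corrected to %ID/g. Results are mean ± standard error (n = 4), compared by one-way ANOVA.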

Series [4] is filed under the species Rattus norvegicus. As to the kind of experiment: Radioactivity distribution in spleen of normal fischer rat after injection of [18F]fluoro-2-methylpropanoic acid after 60 min. The format is ADME, organism-based. The note with it: in vivo, 1 h. In a few lines: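 Male Fischer 344 rats (200–250 g), fed ad libitum, under intramuscular ketamine:xylazine anesthesia, got ~85 μCi radiotracer in 0.3 mL sterile water by tail-vein catheter. Groups of four were killed at 5, 30, 60 or 120 min. Dissected tissues were weighed and gamma-counted with dose standards. Counts were decay-corrected and given as %ID/g, mean ± standard error. Tissues were compared by one-way ANOVA.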

Series [5] is filed under the species Rattus norvegicus. As to the kind of experiment: Radioactivity distribution in spleen of tumor-bearing fischer rat after injection of [18F]fluoro-2-methylpropanoic acid after 5 min. Format: ADME, organism-based. The note with it: in vivo. The essentials:
(§3)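 Male Fischer rats had 4×10^4 9L gliosarcoma cells implanted stereotactically into the brain, 3 mm right of midline, 1 mm anterior to bregma, 5 mm deep. They were used 17–19 days later. Awake, restrained rats got ~35 μCi in 0.3 mL sterile water by tail vein and were killed at 5, 60 or 120 min. Tissues, tumor and contralateral brain were gamma-counted, decay-corrected, as %ID/g, mean ± SE, n = 4–5.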

Series [6] is filed under the species Rattus norvegicus. The experiment in a line: Radioactivity distribution in liver of tumor-bearing fischer rat after injection of [18F]fluoro-2-methylpropanoic acid after 60 min. The format is ADME, organism-based. The note with it: in vivo, 1 h. In a few lines:
as §1

The species entered for series [7] is Rattus norvegicus. As to the kind of experiment: Radioactivity distribution in testis of tumor-bearing fischer rat after injection of [18F]fluoro-2-methylpropanoic acid after 120 min. Format: ADME, organism-based. To be noted: in vivo, 2 h. The essentials:
as §3

For series [8], the species on record is Rattus norvegicus. As to the kind of experiment: Radioactivity distribution in pancreas of normal fischer rat after injection of [18F]fluoro-2-methylpropanoic acid after 120 min. To be noted: in vivo, 2 h. The format is ADME, organism-based. In a few lines: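 Male Fischer 344 rats (200–250 g), fed ad libitum, anesthetized with intramuscular ketamine:xylazine (1:1, 0.1 mL/100 g). About 85 μCi tracer in 0.3 mL sterile water was given by tail-vein catheter. Groups of four were killed at 5, 30, 60 or 120 min. Tissues were weighed and gamma-counted against dose standards, decay-corrected, and expressed as %ID/g (mean ± standard error).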

Series [9] is filed under the species Rattus norvegicus. The experiment in a line: Radioactivity distribution in heart of tumor-bearing fischer rat after injection of [18F]fluoro-2-methylpropanoic acid after 60 min. Format: ADME, organism-based. The note with it: in vivo, 1 h. In a few lines:
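Male Fischer 344 rats carried intracranial 9L gliosarcoma, implanted stereotactically (4×10^4 cells) and used 17–19 days later. Awake restrained rats got ~35 μCi of tracer in 0.3 mL sterile water by tail-vein injection and were killed at 5, 60 or 120 min. Tissues were weighed and gamma-counted, and counts were decay-corrected to %ID/g. Results are mean ± standard error; n = 4 at 5 and 120 min, n = 5 at 60 min.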

The species entered for series [10] is Rattus norvegicus. The experiment in a line: Radioactivity distribution in liver of tumor-bearing fischer rat after injection of [18F]fluoro-2-methylpropanoic acid after 120 min. The format is ADME, organism-based. To be noted: in vivo, 2 h. In a few lines: as §1
The species entered for series [11] is Rattus norvegicus. The experiment in a line: Radioactivity distribution in tumor of tumor-bearing fischer rat after injection of [18F]fluoro-2-methylpropanoic acid after 5 min. Format: ADME, organism-based. The note with it: in vivo. The essentials:
as §3

The species named for series [12] is Rattus norvegicus. The experiment in a line: Radioactivity distribution in heart of normal fischer rat after injection of [18F]fluoro-2-methylpropanoic acid after 30 min. The format is ADME, organism-based. To be noted: in vivo, 0.5 h. In a few lines: as §2

For `CC(N)(C[18F])C(=O)O.Cl` (configuration not stated), the ID/g in the series listed under Rattus norvegicus [1] turned out to be 8.66%; in the series filed under Rattus norvegicus [2], 0.31%; in the series listed under Rattus norvegicus [3], 0.05%; in the series filed under Rattus norvegicus [4], 0.5%; in the series filed under Rattus norvegicus [5], 0.72%; in the series filed under Rattus norvegicus [6], 0.66%. Besides, the ID/g in the series listed under Rattus norvegicus [7] turned out to be 0.11%; in the series filed under Rattus norvegicus [8] it was 2.48%; in the series filed under Rattus norvegicus [9], 0.33%; in the series listed under Rattus norvegicus [10], 0.25%; in the series listed under Rattus norvegicus [11], 0.91%; in the series listed under Rattus norvegicus [12], 0.29%.
